Assay results pooled from the literature.
Protocols differ between the studies behind these lines. pEC50, pIC50: −log10 of the molar value.
Cell line: A549
Read-out: cell growth or viability

SMILES | assay | conditions | measurement | value
CCCCC(=O)Nc1ccc(-c2ccc3ncn(CCC)c(=O)c3c2)cc1 | CCK-8 | 72 h | pIC50 | < 5.00
COc1ccc(NC(=O)Nc2cccc(-c3cn(Cc4ccccc4C)nn3)c2)cc1 | CCK-8 | 50 µM, 72 h | viability | 212%
NCC(=O)Nc1ccccc1/N=c1\cc(-c2ccc3c(c2)OCO3)oc2c(N)cccc12 | CCK-8 | 1 µM | inhibition | -3.51%
O=C(Nc1ccc(Cl)cc1)Nc1cccc(-c2cn(Cc3ccc(Cl)cc3)nn2)c1 | CCK-8 | 50 µM, 72 h | viability | 101%
CCCCCCCCCCCCCCCCCCOc1cccc(CC(=O)OCC[N+]2(C)CCOCC2)c1 | SRB | 10 µM | inhibition | 7.62%
CCNc1nc2ccc(-c3c/c(=N\c4ccccc4NC(=O)CCN)c4ccccc4o3)cc2o1 | CCK-8 | 1 µM | inhibition | 14.1%
CCCCn1cnc2ccc(-c3ccc(NC(=O)NCCC)nc3)cc2c1=O | CCK-8 | 72 h | pIC50 | < 5.00
O=C(Nc1ccc(Cl)cc1)Nc1ccc(-c2cn(Cc3ccc(Br)cc3)nn2)cc1 | CCK-8 | 50 µM, 72 h | viability | 78.8%
CCCCCCCCCCCCCCCCCCOc1cccc(CC(=O)OCC[N+](C)(C)C)c1 | SRB | 10 µM | inhibition | 8.12%
COc1ccc(Cn2cnc3ccc(-c4ccc(NC(=O)c5ccccc5)nc4)cc3c2=O)cc1 | CCK-8 | 72 h | pIC50 | < 5.00
[NH2][Pt]([NH2])([Cl])[Cl] | SRB | – | GI50 | 4.9 µM
CCOc1ccc(-c2cc(C(=O)O)c(-c3ccc(Cl)cc3)o2)cc1 | MTT | 48 h | pEC50 | 4.12
C[C@H](N)C(=O)Nc1ccccc1/N=c1\cc(-c2ccc3c(c2)OCO3)oc2ccccc12 | CCK-8 | 1 µM | inhibition | -2.13%
O=C(Nc1cccc(-c2cn(Cc3ccc(Br)cc3)nn2)c1)Nc1ccccc1Br | CCK-8 | 50 µM, 72 h | viability | 70.9%
CCCCCCCCCCCCCCCCCCOc1ccccc1CC(=O)OCC[N+]1(C)CCOCC1 | SRB | 10 µM | inhibition | 37.4%
NCC(=O)Nc1ccccc1/N=c1\cc(-c2ccc3c(c2)OCO3)oc2ccccc12 | CCK-8 | 1 µM | inhibition | -5.88%
CCCCC(=O)Nc1ccc(-c2ccc3ncn(CC4CCC4)c(=O)c3c2)cn1 | CCK-8 | 72 h | pIC50 | 6.49
COc1ccc(NC(=O)NCc2cn(Cc3ccccc3C)nn2)cc1 | CCK-8 | 20 µM, 72 h | viability | 65.6%
CCCCC(=O)Nc1ccc(-c2cnc3ncn(CCC)c(=O)c3c2)cn1 | CCK-8 | 72 h | pIC50 | < 5.00
NCCC(=O)Nc1ccccc1/N=c1\cc(-c2ccc3nc(N)oc3c2)oc2ccc(O)cc12 | CCK-8 | 1 µM | inhibition | 13.9%
CCCCn1cnc2ccc(-c3ccc(NC(=O)C4CCCCC4)nc3)cc2c1=O | CCK-8 | 72 h | pIC50 | 5.89

SMILES | assay | conditions | measurement | value
CCC(=O)NCc1ccc(-c2cnc(C3CN(C(=O)c4ccc(NC(=O)[C@@H]5CC(C)(C)CN5)s4)C3)s2)c2ccccc12 | – | 14 days | GI50 | 0.46 µM
COc1ccc(NC(=O)Nc2ccc(-c3cn(Cc4cccc(Cl)c4)nn3)cc2)cc1 | CCK-8 | 50 µM, 72 h | viability | 91.2%
CCCC(=O)Nc1ccc(-c2ccc3ncn(Cc4ccccc4)c(=O)c3c2)cn1 | CCK-8 | 72 h | pIC50 | < 5.00
O=C(NCc1cn(Cc2ccc(Br)cc2)nn1)Nc1ccc(Cl)cc1 | CCK-8 | 50 µM, 72 h | viability | 97%
C[C@H](N)C(=O)Nc1ccccc1/N=c1\cc(-c2ccc3c(c2)OCCO3)oc2c([N+](=O)[O-])cccc12 | CCK-8 | 1 µM | inhibition | 0.38%
COc1ccc(NC(=O)Nc2cccc(-c3cn(Cc4ccc(Cl)cc4)nn3)c2)cc1 | CCK-8 | 20 µM, 72 h | viability | 147%
CCCCCCCCCCCCCCCCCCOc1cccc(CC(=O)OCC[N+]2(C)CCCC2)c1 | SRB | 10 µM | inhibition | 13.9%
O=C(Nc1ccc(Cl)cc1)Nc1ccc(-c2cn(Cc3ccc(Cl)cc3)nn2)cc1 | CCK-8 | 20 µM, 72 h | viability | 73.2%
CCCCCCCCCCCCCCCCCCOc1ccc(CC(=O)OCC[N+](CC)(CC)CC)cc1 | SRB | 10 µM | inhibition | 21.2%
COc1ccc(NC(=O)NCc2cn(Cc3ccc(C)cc3)nn2)cc1 | CCK-8 | 20 µM, 72 h | viability | 70.4%
O=C(Nc1cccc(-c2cn(Cc3ccc(Cl)cc3)nn2)c1)Nc1ccccc1Br | CCK-8 | 20 µM, 72 h | viability | 159%
COc1ccc(NC(=O)Nc2cccc(-c3cn(Cc4ccc(Br)cc4)nn3)c2)cc1 | CCK-8 | 50 µM, 72 h | viability | 271%
NCCCC(=O)Nc1ccccc1/N=c1\cc(-c2ccc3c(c2)OCO3)oc2ccccc12 | CCK-8 | 1 µM | inhibition | -0.2%
O=C(Nc1ccc(-c2cn(Cc3ccc(Br)cc3)nn2)cc1)Nc1ccccc1Br | CCK-8 | 20 µM, 72 h | viability | 77.3%
O=C(Nc1ccc(Cl)cc1)Nc1cccc(-c2cn(Cc3cccc(Br)c3)nn2)c1 | CCK-8 | 20 µM, 72 h | viability | 123%
CCCCn1cnc2ccc(-c3ccc(NC(=O)Nc4ccc(OC)cc4)nc3)cc2c1=O | CCK-8 | 72 h | pIC50 | < 5.00
O=C(NCc1cn(Cc2ccc(Cl)cc2)nn1)Nc1ccc(Cl)cc1 | CCK-8 | 20 µM, 72 h | viability | 61.7%
CCCCCCCCCCCCCCCCCCOc1ccc(CC(=O)OCC[N+]2(C)CCCCC2)cc1 | SRB | 10 µM | inhibition | 11.1%
COc1ccc(NC(=O)NCc2cn(Cc3ccc(Cl)cc3)nn2)cc1 | CCK-8 | 50 µM, 72 h | viability | 80.9%
NCC(=O)Nc1ccccc1/N=c1\cc(-c2ccc3c(c2)OCO3)oc2c([N+](=O)[O-])cccc12 | CCK-8 | 1 µM | inhibition | -2.29%
